Experimental data as given in ChEMBL document CHEMBL4219052, “Synthesis and biological evaluation of 6-substituted-5-fluorouridine ProTides” (Bioorg Med Chem, 2018).

Legend:
[1] = Cytotoxicity against African green monkey Vero cells measured after 3 days by CelltiterGlo luminescence assay; type: cell-based; conditions: chlorocebus sabaeus
Procedure, shortened: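 Vero cells seeded and left overnight; growth medium then replaced by serial compound dilutions, added in triplicate; medium-only wells defined 0% cytotoxicity. On day 3 cells were lysed and ATP content measured by luciferase luminescence (CellTiter-Glo); CC50 obtained from a 4-PL curve fit.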

[2] = tested on: RL; test: Cytotoxicity against human RL cells after 72 hrs by MTS assay; type: functional, cell-based
Procedure, shortened: (§1)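 Commercial screen: tumour cells seeded at 0.5 to 100 x 10³ cells/well the day before dosing, then exposed 72 h to compound in duplicate, 9 serial 3.16-fold dilutions from 198 µM top concentration. MTS added for a further 4 h at 37 °C, absorbance read; IC50 taken as 50% inhibition of viability by curve fitting.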

[3] = tested on: SW-620; test: Cytotoxicity against human SW620 cells after 72 hrs by MTS assay; type: functional, cell-based; conditions: SW-620, 72 h; procedure, shortened: as §1
[4] = Cytotoxicity against human Hs445 cells after 72 hrs by MTS assay; type: functional, cell-based; conditions: Hs 445, 72 h; procedure, shortened: as §1
[5] = tested on: Chikungunya virus; test: Antiviral activity against Chikungunya virus infected in African green monkey Vero cells assessed as reduction in virus-induced cytopathic effect pretreated for 1 hr followed by viral infection measured after 3 days by crystal violet staining based assay; type: functional, organism-based
[6] = tested on: HEL 92.1.7; test: Cytotoxicity against human HEL 92.1.7 cells after 72 hrs by MTS assay; type: functional, cell-based; conditions: HEL 92.1.7, 72 h; procedure, shortened: as §1
[7] = tested on: MCF7; test: Cytotoxicity against human MCF7 cells after 72 hrs by MTS assay; type: functional, cell-based; conditions: MCF7, 72 h; procedure, shortened: as §1
[8] = tested on: MV4-11; test: Cytotoxicity against human MV411 cells after 72 hrs by MTS assay; type: functional, cell-based; conditions: MV4-11, 72 h; procedure, shortened: as §1
[9] = tested on: MIA PaCa-2; test: Cytotoxicity against human MIAPaCa2 cells after 72 hrs by MTS assay; type: functional, cell-based; conditions: MIA PaCa-2, 72 h; procedure, shortened: as §1
[10] = biological target: Orotidine 5'-phosphate decarboxylase (Methanobacterium thermoautotrophicum, UniProt O26232); test: Inhibition of Methanobacterium thermoautotrophicum ODCase; parameters: species or system Methanothermobacter thermautotrophicus
[11] = biological target: T1, Orotidine 5'-phosphate decarboxylase (Saccharomyces cerevisiae S288c, UniProt P03962); test: Inhibition of yeast ODCase
T1 sequence (P03962 whole entry): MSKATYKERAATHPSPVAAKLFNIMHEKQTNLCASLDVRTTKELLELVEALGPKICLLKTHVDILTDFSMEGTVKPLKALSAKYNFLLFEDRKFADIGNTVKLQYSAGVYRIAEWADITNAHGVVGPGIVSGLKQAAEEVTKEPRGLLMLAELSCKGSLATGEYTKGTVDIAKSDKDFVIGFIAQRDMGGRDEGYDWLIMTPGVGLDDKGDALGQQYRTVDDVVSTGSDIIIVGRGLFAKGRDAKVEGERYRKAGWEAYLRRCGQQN

[12] = biological target: T2, Uridine 5'-monophosphate synthase (Homo sapiens, UniProt P11172); test: Inhibition of human ODCase
T2 sequence (P11172 whole entry): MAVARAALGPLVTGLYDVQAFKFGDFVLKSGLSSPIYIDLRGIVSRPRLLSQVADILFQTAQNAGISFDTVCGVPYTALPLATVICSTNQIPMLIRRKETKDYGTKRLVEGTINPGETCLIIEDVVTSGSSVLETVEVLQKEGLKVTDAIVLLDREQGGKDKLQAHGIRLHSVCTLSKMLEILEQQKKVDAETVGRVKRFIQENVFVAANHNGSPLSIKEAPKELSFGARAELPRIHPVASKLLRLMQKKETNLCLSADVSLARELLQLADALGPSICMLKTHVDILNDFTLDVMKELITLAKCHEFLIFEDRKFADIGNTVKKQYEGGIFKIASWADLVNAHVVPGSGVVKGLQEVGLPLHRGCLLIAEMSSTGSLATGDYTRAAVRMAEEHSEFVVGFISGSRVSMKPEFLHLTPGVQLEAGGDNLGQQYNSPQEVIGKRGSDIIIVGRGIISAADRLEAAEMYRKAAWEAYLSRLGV

Chain of Orotidine 5'-phosphate decarboxylase (Methanobacterium thermoautotrophicum, UniProt O26232) (O26232 whole entry): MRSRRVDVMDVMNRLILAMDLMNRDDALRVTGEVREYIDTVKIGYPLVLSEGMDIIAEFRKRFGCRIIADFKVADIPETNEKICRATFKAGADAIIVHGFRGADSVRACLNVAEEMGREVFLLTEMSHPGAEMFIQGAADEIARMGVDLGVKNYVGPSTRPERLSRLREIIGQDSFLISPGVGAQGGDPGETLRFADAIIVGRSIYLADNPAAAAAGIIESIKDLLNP

CCc1c(F)c(=O)[nH]c(=O)n1[C@@H]1O[C@H](COP(=O)(N[C@@H](C)C(=O)OCc2ccccc2)Oc2cccc3ccccc23)[C@@H](O)[C@H]1O (stereo not given in full)
CC50 at 72 h [1]: 53.1 µM | IC50 [2]: 27 µM | IC50 [3]: 12 µM | IC50 [4]: 10 µM | EC50 [5]: > 50 µM | IC50 [6]: > 50 µM | IC50 [7]: > 50 µM

C[C@H](NP(=O)(OC[C@H]1O[C@@H](n2c(N=[N+]=[N-])c(F)c(=O)[nH]c2=O)[C@H](O)[C@@H]1O)Oc1cccc2ccccc12)C(=O)OCc1ccccc1 (stereo not given in full)
CC50 at 72 h [1]: 81.8 µM | IC50 [2]: 12 µM | IC50 [8]: 6.3 µM | IC50 [3]: 28 µM | IC50 [4]: 15 µM | EC50 [5]: > 200 µM | IC50 [6]: 29 µM | IC50 [9]: 27 µM | IC50 [7]: 44 µM

C[C@H](NP(=O)(OC[C@H]1O[C@@H](n2c(N=[N+]=[N-])c(F)c(=O)[nH]c2=O)[C@H](O)[C@@H]1O)Oc1ccccc1)C(=O)OCc1ccccc1 (stereo not given in full)
IC50 [2]: 21 µM | IC50 [8]: 8 µM | IC50 [3]: 13 µM | IC50 [4]: 23 µM | IC50 [6]: 17 µM | IC50 [9]: 22 µM | IC50 [7]: 20 µM

CCOC(=O)[C@H](C)NP(=O)(OC[C@H]1O[C@@H](n2c(N=[N+]=[N-])c(F)c(=O)[nH]c2=O)[C@H](O)[C@@H]1O)Oc1ccccc1 (stereo not given in full)
IC50 [2]: > 50 µM | IC50 [8]: > 50 µM | IC50 [3]: > 50 µM | IC50 [4]: 44 µM | IC50 [6]: > 50 µM | IC50 [9]: > 50 µM | IC50 [7]: > 50 µM

C[C@H](NP(=O)(OC[C@H]1O[C@@H](n2c(I)c(F)c(=O)[nH]c2=O)[C@H](O)[C@@H]1O)Oc1cccc2ccccc12)C(=O)OCc1ccccc1 (stereo not given in full)
IC50 [2]: 0.4 µM | IC50 [8]: 0.08 µM | IC50 [3]: 0.52 µM | IC50 [4]: 0.71 µM | IC50 [6]: 0.4 µM | IC50 [9]: 0.63 µM | IC50 [7]: 3.93 µM

Cc1c(F)c(=O)[nH]c(=O)n1[C@@H]1O[C@H](CO)[C@@H](O)[C@H]1O
CC50 at 72 h [1]: 9.04 µM | IC50 [2]: 16 µM | IC50 [8]: 2 µM | IC50 [3]: 8.5 µM | IC50 [4]: 7 µM | EC50 [5]: > 200 µM | IC50 [6]: 14 µM | IC50 [9]: 12 µM | IC50 [7]: 5.4 µM

O=c1[nH]c(=O)n([C@@H]2O[C@H](CO)[C@@H](O)[C@H]2O)c(I)c1F
IC50 [2]: 0.1 µM | IC50 [8]: 0.04 µM | IC50 [3]: 0.5 µM | IC50 [4]: 0.38 µM | IC50 [6]: 0.1 µM | IC50 [9]: 0.02 µM | IC50 [7]: 0.67 µM

CCc1c(F)c(=O)[nH]c(=O)n1[C@@H]1O[C@H](CO)[C@@H](O)[C@H]1O
CC50 at 72 h [1]: > 200 µM | IC50 [2]: > 50 µM | IC50 [3]: > 50 µM | IC50 [4]: > 50 µM | EC50 [5]: > 200 µM | IC50 [6]: > 50 µM | IC50 [7]: > 50 µM

[N-]=[N+]=Nc1c(F)c(=O)[nH]c(=O)n1[C@@H]1O[C@H](CO)[C@@H](O)[C@H]1O
CC50 at 72 h [1]: 47 µM | IC50 [2]: 10 µM | IC50 [8]: 6.6 µM | IC50 [3]: 8 µM | IC50 [4]: 14 µM | EC50 [5]: > 200 µM | IC50 [6]: 10 µM | IC50 [9]: 11 µM | IC50 [7]: 6 µM

O=c1cnn([C@@H]2O[C@H](CO)[C@@H](O)[C@H]2O)c(=O)[nH]1 [6-AZAURIDINE]
CC50 at 72 h [1]: > 10 µM | Ki [10]: 11 µM | EC50 [5]: 0.468 µM | Ki [11]: 0.064 µM

NC(=O)c1[nH]nc([C@@H]2O[C@H](CO)[C@@H](O)[C@H]2O)c1O [PYRAZOFURIN]
Ki [10]: 6.2 µM | Ki [12]: 0.017 µM
